# Assay results from different studies.
# Compare with care: the assays were run in different laboratories.
# Target: Muscarinic acetylcholine receptor M4 (CHRM4, Homo sapiens, UniProt P08173)
# Residues used in one study (P08173 1-479): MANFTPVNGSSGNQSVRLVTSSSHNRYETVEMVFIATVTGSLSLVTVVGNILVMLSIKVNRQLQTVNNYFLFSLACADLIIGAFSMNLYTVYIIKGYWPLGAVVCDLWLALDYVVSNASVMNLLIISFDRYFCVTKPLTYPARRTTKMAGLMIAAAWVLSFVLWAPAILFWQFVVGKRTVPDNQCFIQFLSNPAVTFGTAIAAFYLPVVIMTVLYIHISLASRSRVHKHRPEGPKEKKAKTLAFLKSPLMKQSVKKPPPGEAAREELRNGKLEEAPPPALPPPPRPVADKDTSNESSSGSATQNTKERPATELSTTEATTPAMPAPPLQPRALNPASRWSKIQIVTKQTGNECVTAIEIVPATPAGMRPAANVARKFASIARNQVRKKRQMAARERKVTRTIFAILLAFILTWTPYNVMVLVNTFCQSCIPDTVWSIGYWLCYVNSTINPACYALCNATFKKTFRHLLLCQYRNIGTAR
SMILES,observed,method,concentration,inhibition
c1ccc(C(NCCNC(c2ccccc2)c2ccccc2)c2ccccc2)cc1,cell-free assay,,10 µM,32%
CN1CC[C@@]2(C)c3cc(OC(=O)Nc4ccccc4)ccc3N(C)[C@@H]12,ligand displacement,radioligand,10 µM,0.3%
N#CC1(c2ccccn2)CCN(Cc2cc(C(=O)O)c(=O)n3ccccc23)CC1,cell-free assay,,10 µM,-2.36%
O=C(Nc1cccnn1)N1CCN([C@@H]2CCOc3cc(C(F)(F)F)ccc32)CC1,cell-free assay,,20 µM,15%
Cn1cncc1[C@@](O)(COc1ccc(C#N)cc1-c1ccc(OC(F)(F)F)cc1)c1ccc(C#N)cc1,ligand displacement,,10 µM,-9.7%
COCc1c(-c2cc3cc(C)cc(OC)c3s2)c2c(N)ncnn2c1CN1CCNC(=O)C1,ligand displacement,radioligand,10 µM,6%
Cc1ncc(C)n2nc(/C=C/c3nc(N4CCCC4)cc(N4CCOCC4)n3)nc12,ligand displacement,,10 µM,47%
C[C@H](C(=O)N[C@H]1COc2ccccc2[C@@H]1S(C)(=O)=O)c1ccc(F)cc1,cell-free assay,,10 µM,6%
